# Hck-Nef inh = inhibitors of human Hck kinase activated by Nef; actives 0.68% (n = 220,000); Recombinant Hck-YEEI plus Nef, Z-Lyte FRET kinase assay; P08631; inhibition, % at 20 µM;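 active means Hck-Nef kinase inhibition above about 50%, limit read from the data; inactive means inhibition below that limit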;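 further: 0% = DMSO with Hck plus Nef and 100% = Hck alone without Nef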
# Target sequence (P08631 whole entry, looked up): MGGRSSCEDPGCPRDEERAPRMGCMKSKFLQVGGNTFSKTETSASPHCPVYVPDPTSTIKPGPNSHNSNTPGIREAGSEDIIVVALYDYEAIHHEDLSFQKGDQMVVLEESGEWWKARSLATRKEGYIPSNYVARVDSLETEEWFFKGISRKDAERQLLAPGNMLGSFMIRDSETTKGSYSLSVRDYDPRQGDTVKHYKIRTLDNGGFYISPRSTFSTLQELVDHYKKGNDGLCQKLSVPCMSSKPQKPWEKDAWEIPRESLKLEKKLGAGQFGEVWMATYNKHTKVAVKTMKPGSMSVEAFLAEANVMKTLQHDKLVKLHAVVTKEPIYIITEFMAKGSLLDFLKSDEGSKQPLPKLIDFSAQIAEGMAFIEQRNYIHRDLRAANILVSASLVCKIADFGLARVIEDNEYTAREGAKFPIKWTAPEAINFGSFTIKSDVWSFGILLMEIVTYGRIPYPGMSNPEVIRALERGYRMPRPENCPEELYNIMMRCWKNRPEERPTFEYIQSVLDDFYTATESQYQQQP
# RanGTP-Imp inh = inhibitors of RanGTP-importin-beta interaction, primary screen, biochemical, FRET, CFP-Ran, YFP-importin-beta, homogeneous; actives 1.1% (n = 300,000); inhibition, % (test concentration not listed); cell-free CFP-Ran/YFP-importin-beta FRET ratio; AID 2216;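 active means more than half of the replicate wells show a fall in the fluorescence ratio signal beyond about 16%, limit read from the data, passing the limit was not always enough; inconclusive means exactly half of the replicate wells pass the set limit; inactive means fewer than half of replicates pass the limit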;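 further: 0% = DMSO wells and 100% = Ran loaded with GDP instead of GTP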
# TNF necrop inh = blocks TNF-alpha induced death of Jurkat FADD-/- cells | activation (protection from cell death), % at 10 µM | Jurkat FADD-/- TNF necroptosis rescue, ATP luminescence, 24 h; 0 = TNF only, 100 = no-TNF cells | AID 463075 | actives 0.068% (n = 220,000);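 active means activation, meaning protection from cell death, of at least 50% relative to plate controls; inactive means activation below 50%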;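 further: necroptosis triggered by 40 ng/mL TNF-alpha added together with compound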
# L929 necroptosis = L929 zVAD cell death inhibition; L929 zVAD necroptosis rescue, ATP luminescence, 24 h; with zVAD 60 µM; actives 0.38% (n = 220,000); AID 1377; viability rescue, % at 10 µM;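 active means activation, scaled between plate controls, above about 75%, limit read from the data; inactive means activation under that limit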;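 further: 0% = zVAD with DMSO and 100% = DMSO alone without zVAD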
# Runt-SMMHC FRET = inhibitors of human RUNX1 Runt domain binding to CBFb-SMMHC | Q01196+Q13951 | Cerulean-Runt/Venus-CBFb-SMMHC FRET ratio 530/480, 1 h | inhibition, % at 20 µM | actives 0.74% (n = 220,000) | AID 1434;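 active means mean inhibition across duplicate retests at 20 µM reaching about 50%, limit read from the data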;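 further: 0% = DMSO wells and 100% = wells with excess untagged CBFb-SMMHC; inhibitors lower the FRET ratio by blocking Runt binding to CBFb-SMMHC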
# Runt-CBFb FRET = blocks binding of human RUNX1 Runt domain to CBFb; Q01196+Q13951; Cerulean-Runt/Venus-CBFb FRET ratio 530/480, 1 h; inhibition, % at 20 µM; actives 0.46% (n = 220,000); AID 1496;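 active means inhibition over about 50% at 20 µM in the single-dose screen, limit read from the data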;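 further: 0% = DMSO wells and 100% = excess unlabeled CBFb competitor control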
#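 Reagent – Venus-CBFb binding partner, 100 nM · Assay system – Cerulean-tagged RUNX1 Runt domain (FRET donor) fusion protein · Input – 100 nM per protein · Incubation – two 1 h room-temperature incubations shielded from light · Measured by – FRET fluorescence · Medium – Tris buffer pH 7.5 with salts and BSA · Benchmarks – unlabeled CBFb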
# Numbers without * were called inactive; ? = inconclusive; nt = no result shown. Sampled rows, rich in hits. Any-hit rate of the full collection: about 2.1%.
SMILES,Hck-Nef inh,RanGTP-Imp inh,TNF necrop inh,L929 necroptosis,Runt-SMMHC FRET,Runt-CBFb FRET
CCN(CC)S(=O)(=O)c1ccc2c(c1)nc(CCC(=O)Nc1ccc(N3CCOCC3)cc1)n2C,18,7,0,-1,1,1
COc1ccccc1C1C2=C(CCCC2=O)N(CC(=O)O)C2=C1C(=O)CCC2,nt,118*,nt,nt,nt,nt
CCCNc1cc(=S)nc(N)[nH]1,-29,36*,1,1,22,36
CCCCNCc1cc(OCC)c(OCC)cc1Br,-7,-3,1,1,4,2
COc1cccc(Nc2nc3cc(OC)ccc3cc2C#N)c1,-9,-6,0,1,6,2
CCC(C)NC(=O)CNC(=S)N(Cc1ccccc1F)C1CCCCC1 (stereo unspecified),2,-3,-4,0,-1,-1
COCCCNC(=S)NCCNc1nc2c(C)c(C)ccc2cc1C#N,22,nt,0,1,64*,32
CCN1CCc2c(sc(NC(=O)c3ccc(S(=O)(=O)N4CCCCCC4)cc3)c2C(=O)NC)C1,nt,57*,nt,nt,nt,nt
O=C(Nc1ccccc1C(=O)NCCCN1CCOCC1)c1ccc(Cl)cc1,nt,1,nt,nt,nt,nt
O=C(Nc1ccc(Cl)cn1)C1COc2ccccc2O1 (stereo unspecified),21,-1,89*,38,nt,nt
N#Cc1c(-c2ccc(Cl)cc2)c2c([nH]c1=O)-c1ccccc1OC2,37,68*,-1,0,82*,89*
O=C(N=Nc1c(O)[nH]c2ccccc12)c1cccs1,30,5,-3,42,-3,-2
Cc1sc2ncn(CC(=O)NCCCC(=O)N3CCN(c4ccccc4)CC3)c(=O)c2c1C,0,-2,-2,0,42,55*
Nc1c(N)c2ccccc2oc1=O,2,20*,-1,0,-12,2
O=C(N/N=C/c1ccccn1)c1ccc(Cl)c(Cl)c1,nt,2,nt,nt,nt,nt
Oc1ccc(-c2nc3ccccc3s2)c(O)c1,163*,-5,-1,3,8,6
Cc1ccc2nc3c(cc(C(=O)NCCc4ccccc4)c(=N)n3CCN3CCOCC3)c(=O)n2c1,nt,159*,nt,nt,nt,nt
COc1ccc(C(=O)/C=C\c2ccc(NC(=O)c3cccs3)cc2)cc1,2,23*,-13,1,-25,-3
COC(=O)c1c(NC(=O)C2CCCCC2)sc2c1CCN(C(C)C)C2,nt,57*,nt,nt,nt,nt
CCCCn1c(=NC(=O)c2cccnc2)c(C(=O)OCC)cc2c(=O)n3ccccc3nc21,13,82*,-2,0,62*,93*
CCCCn1c(=N)c(S(=O)(=O)c2ccc(Br)cc2)cc2c(=O)n3cccc(C)c3nc21,nt,0,nt,nt,nt,nt
Cc1cc(=O)oc2cc3c(cc12)OCCN3,107*,97*,-5,0,44,10
O=C(CN1CCN(C(=O)c2ccco2)CC1)N1CCc2[nH]c3ccccc3c2C1,-21,29*,-4,0,-27,-24
Cc1ccc(S(=O)(=O)NCC(=O)OCC(=O)N2CCN(C(=O)c3ccco3)CC2)cc1C,nt,-7,nt,nt,nt,nt
N#C/C(=C/c1ccc(-c2ccccc2)o1)c1nc(-c2cccs2)cs1,2,nt,4,nt,-159,-23
SMILES,Hck-Nef inh,RanGTP-Imp inh,TNF necrop inh,L929 necroptosis,Runt-SMMHC FRET,Runt-CBFb FRET
COCCNc1c2c(c(C#N)c3nc4ccccc4n13)CCCC2,25,21*,-1,1,75*,36
CCNc1cc2oc(=O)c(CN3CCOCC3)c(C)c2cc1C,82*,nt,-2,0,39,13
N=c1sc2ccccc2n1-c1ccccc1,1,35*,-3,0,14,3
Cc1ccc(C(=O)Nc2c3c(nn2C(C)(C)C)CS(=O)(=O)C3)cc1C,2,-2,0,0,6,98*
CCOC(=O)c1sc(Nc2cccc(C)c2C)nc1C,-2,-1,2,1,1,0
Cn1c2c(c(=O)n(C)c1=O)NC1(N2)C(=O)Nc2ccccc21 (stereo unspecified),12,37*,-2,1,-7,1
CC(=O)c1ccc(Nc2c3c(c(C#N)c4nc5ccccc5n24)CCC3)cc1,4,31*,1,0,68*,39
COc1ccc(Cl)cc1NC(=O)C[n+]1cccc(C)c1,nt,5,nt,nt,nt,nt
Cc1cc(C)cc(N(C(=O)c2ccccn2)C(C(=O)NC2CCCCC2)c2ccncc2)c1 (stereo unspecified),nt,4,nt,nt,nt,nt
O=C(COC(=O)CNC(=O)c1ccccc1)Nc1ccc(F)c([N+](=O)[O-])c1,20,3,0,1,-8,1
N=c1c(C(=O)NCc2ccco2)cc2c(=O)n3ccccc3nc2n1Cc1ccc(Cl)cc1,2,126*,1,2,-16,66*
O=Cc1cn(-c2ccccc2)nc1-c1cc2c(ccc3ccccc32)oc1=O,24,nt,-1,1,20,-41
COC(=O)c1cc(S(=O)(=O)NCC2CCN(CCc3cccs3)CC2)cn1C,nt,2,nt,nt,nt,nt
CCSc1nnc(NC(=O)CSc2nccn2-c2cc(C)cc(C)c2)s1,0,26*,-1,0,-2,-3
CCOC(=O)c1c(/N=C/c2cccc(C)c2O)sc2c1CCN(C)C2,-1,12,2,2,13,37
O=C(Cn1c2ccc(F)cc2c2nc3n(c(=O)c21)CCS3)Nc1ccccc1F,29,-3,-1,-1,2,-2
Clc1nc(Cl)nc(NCCC2=CCCCC2)n1,-21,4,0,0,3,-1
S=c1[nH]nc(-c2ccccn2)n1/N=C/c1ccc(Br)s1,1,1,1,2,13,13
CCCN=Cc1sc2ccc(OCC)cc2c1O,2,5,0,0,4,8
COc1ccc(N2CC(NS(=O)(=O)c3cccnc3)CC2=O)cc1OC (stereo unspecified),nt,3,nt,nt,nt,nt
O=[N+]([O-])/C(C(Cl)=C(Cl)Cl)=C1\Nc2ccccc2O1,12,3,1,1,6,8
CCCn1c(=NC(=O)c2ccc3c(c2)OCO3)c(C#N)cc2c(=O)n3cccc(C)c3nc21,nt,nt,nt,nt,67*,125*

# From PubChem BioAssay
